Measurements: ChEMBL document CHEMBL3593165, “Enzymatic synthesis of bile acid derivatives and biological evaluation against Trypanosoma cruzi” (Bioorg Med Chem, 2015)
Calls of active or inactive are those of the source. The rule behind the calls is not given here.

Key:
Trypanosoma cruzi [1] = assay: Antiparasitic activity against Trypanosoma cruzi strain CL Brener epimastigotes at 300 uM after 12 days by ELISA reader; assay type: functional
In short: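 T. cruzi CL Brener epimastigotes were grown at 28 °C in LIT medium with 10% heat-inactivated FBS, […], streptomycin and penicillin. Cells were seeded at 5 × 10^6 cells/mL with compound (0.14–300 µM, DMSO ≤0.5% v/v final) for 12 days at 28 °C. Benznidazole served as positive control, with drug-free and parasite-free controls. Growth was read daily at 600 nm in three independent assays.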

Trypanosoma cruzi [2] = assay: Antiparasitic activity against Trypanosoma cruzi strain CL Brener epimastigotes after 12 days by ELISA reader; assay type: functional; conditions: 288 h
In short: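 CL Brener epimastigotes grown at 28 °C in LIT medium with 10% heat-inactivated FBS, hemin, streptomycin and penicillin. Seeded at final 5 × 10^6 cells/mL and exposed to compounds across 0.14–300 µM for 12 days at 28 °C. DMSO vehicle, final ≤0.5% (v/v). Growth read daily at 600 nm. IC50 taken from dose-response curves from three independent assays.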

Structure (SMILES): CCOC(=O)CC[C@@H](C)[C@H]1CC[C@H]2[C@@H]3[C@H](O)C[C@@H]4C[C@H](O)CC[C@]4(C)[C@H]3CC[C@]12C
- inhibition (Trypanosoma cruzi [1]): inactive

Structure (SMILES): CC(=O)O[C@@H]1CC[C@@]2(C)[C@H](CC[C@@H]3[C@@H]2C[C@H](O)[C@]2(C)[C@@H]([C@H](C)CCC(=O)O)CC[C@@H]32)C1
- inhibition (Trypanosoma cruzi [1]): inactive

Structure (SMILES): CCOC(=O)CC[C@@H](C)[C@H]1CC[C@H]2[C@@H]3CC[C@@H]4C[C@H](OC(C)=O)CC[C@]4(C)[C@H]3CC[C@]12C
- inhibition (Trypanosoma cruzi [1]): inactive

Structure (SMILES): CC(=O)O[C@@H]1CC[C@@]2(C)[C@@H](C1)C[C@@H](OC(C)=O)[C@@H]1[C@@H]2CC[C@]2(C)[C@@H]([C@H](C)CCC(=O)O)CC[C@@H]12
- IC50 (Trypanosoma cruzi [2]): 22.8 µM

Structure (SMILES): C[C@H](CCC(=O)O)[C@H]1CC[C@H]2[C@@H]3[C@H](O)C[C@@H]4C[C@H](O)CC[C@]4(C)[C@H]3CC[C@]12C [CHENODIOL]
- IC50 (Trypanosoma cruzi [2]): 236 µM
- inhibition (Trypanosoma cruzi [1]): inactive

Structure (SMILES): CCOC(=O)CC[C@@H](C)[C@H]1CC[C@H]2[C@@H]3CC[C@@H]4C[C@H](O)CC[C@]4(C)[C@H]3CC[C@]12C
- IC50 (Trypanosoma cruzi [2]): 266 µM

Structure (SMILES): CCOC(=O)CC[C@@H](C)[C@H]1CC[C@H]2[C@@H]3[C@H](OC(C)=O)C[C@@H]4C[C@H](O)CC[C@]4(C)[C@H]3CC[C@]12C
- IC50 (Trypanosoma cruzi [2]): 295 µM

Structure (SMILES): CCOC(=O)CC[C@@H](C)[C@H]1CC[C@H]2[C@@H]3CC[C@@H]4C[C@H](OC(C)=O)CC[C@]4(C)[C@H]3C[C@H](O)[C@]12C
- inhibition (Trypanosoma cruzi [1]): inactive

Structure (SMILES): CCOC(=O)CC[C@@H](C)[C@H]1CC[C@H]2[C@@H]3[C@H](O)C[C@@H]4C[C@H](OC(C)=O)CC[C@]4(C)[C@H]3CC[C@]12C
- IC50 (Trypanosoma cruzi [2]): 8.6 µM

Structure (SMILES): CCOC(=O)CC[C@@H](C)[C@H]1CC[C@H]2[C@@H]3CC[C@@H]4C[C@H](O)CC[C@]4(C)[C@H]3C[C@H](O)[C@]12C
- inhibition (Trypanosoma cruzi [1]): inactive

Structure (SMILES): CC(=O)O[C@H]1C[C@H]2[C@@H](CC[C@@H]3C[C@H](O)CC[C@@]32C)[C@@H]2CC[C@H]([C@H](C)CCC(=O)O)[C@@]12C
- inhibition (Trypanosoma cruzi [1]): inactive

Structure (SMILES): CC(=O)O[C@@H]1CC[C@@]2(C)[C@@H](C1)C[C@@H](O)[C@@H]1[C@@H]2CC[C@]2(C)[C@@H]([C@H](C)CCC(=O)O)CC[C@@H]12
- inhibition (Trypanosoma cruzi [1]): inactive
